Screening results deposited in PubChem by several laboratories.
HEK293 NFkB inh – inhibitors of the PMA/ionomycin-induced NF-kB reporter in HEK293 cells; 0.21% of 62,000 active; HEK-293 NF-kB luciferase reporter, luminescence; inhibition, % at 3 µM; AID 465;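 active means inhibition above the mean of all tested compounds plus 3 SD, cut at about 40% in these data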;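 further: 0% = stimulated DMSO wells and 100% = 10 µM reference inhibitor 5653914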
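Material: HEK-293 cells with stable firefly luciferase reporter driven by four HIV NF-kB elements / Also added: PMA plus ionomycin mix as NF-kB-activating stimulus / Compound dosing: 3 µM once, 0.30% DMSO / Times: 1 h pretreatment, 16 h stimulation, 37 °C / Signal: luminescence / Evaluation: per-plate % inhibition versus controls / Benchmarks: DMSO and 10 µM reference inhibitor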
Jurkat tox 60K – cytotoxic compounds reducing Jurkat cell viability; AID 463; Jurkat E6.1 viability, ATP luminescence, 48 h; inhibition, % at 4 µM; 1.2% of 56,000 active;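 active means inhibition above the mean inhibition of all tested compounds plus 3 SD, cut at about 28% in these data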
Her2 expr inh – Her2 kinase expression inhibition. 0.69% of 65,000 active. P04626. SKBR-3 HER2 protein level, AlphaScreen, 18-24 h; hits give low values. HER2 level % of control, % at 10 µM;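 active means HER2 level under 5% of the carrier-only control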;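 further: 100% = DMSO carrier and 0% = 500 nM PU-H71 HSP90 inhibitor; lower value means stronger loss of Her2 protein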
Target sequence (P04626 whole entry, looked up): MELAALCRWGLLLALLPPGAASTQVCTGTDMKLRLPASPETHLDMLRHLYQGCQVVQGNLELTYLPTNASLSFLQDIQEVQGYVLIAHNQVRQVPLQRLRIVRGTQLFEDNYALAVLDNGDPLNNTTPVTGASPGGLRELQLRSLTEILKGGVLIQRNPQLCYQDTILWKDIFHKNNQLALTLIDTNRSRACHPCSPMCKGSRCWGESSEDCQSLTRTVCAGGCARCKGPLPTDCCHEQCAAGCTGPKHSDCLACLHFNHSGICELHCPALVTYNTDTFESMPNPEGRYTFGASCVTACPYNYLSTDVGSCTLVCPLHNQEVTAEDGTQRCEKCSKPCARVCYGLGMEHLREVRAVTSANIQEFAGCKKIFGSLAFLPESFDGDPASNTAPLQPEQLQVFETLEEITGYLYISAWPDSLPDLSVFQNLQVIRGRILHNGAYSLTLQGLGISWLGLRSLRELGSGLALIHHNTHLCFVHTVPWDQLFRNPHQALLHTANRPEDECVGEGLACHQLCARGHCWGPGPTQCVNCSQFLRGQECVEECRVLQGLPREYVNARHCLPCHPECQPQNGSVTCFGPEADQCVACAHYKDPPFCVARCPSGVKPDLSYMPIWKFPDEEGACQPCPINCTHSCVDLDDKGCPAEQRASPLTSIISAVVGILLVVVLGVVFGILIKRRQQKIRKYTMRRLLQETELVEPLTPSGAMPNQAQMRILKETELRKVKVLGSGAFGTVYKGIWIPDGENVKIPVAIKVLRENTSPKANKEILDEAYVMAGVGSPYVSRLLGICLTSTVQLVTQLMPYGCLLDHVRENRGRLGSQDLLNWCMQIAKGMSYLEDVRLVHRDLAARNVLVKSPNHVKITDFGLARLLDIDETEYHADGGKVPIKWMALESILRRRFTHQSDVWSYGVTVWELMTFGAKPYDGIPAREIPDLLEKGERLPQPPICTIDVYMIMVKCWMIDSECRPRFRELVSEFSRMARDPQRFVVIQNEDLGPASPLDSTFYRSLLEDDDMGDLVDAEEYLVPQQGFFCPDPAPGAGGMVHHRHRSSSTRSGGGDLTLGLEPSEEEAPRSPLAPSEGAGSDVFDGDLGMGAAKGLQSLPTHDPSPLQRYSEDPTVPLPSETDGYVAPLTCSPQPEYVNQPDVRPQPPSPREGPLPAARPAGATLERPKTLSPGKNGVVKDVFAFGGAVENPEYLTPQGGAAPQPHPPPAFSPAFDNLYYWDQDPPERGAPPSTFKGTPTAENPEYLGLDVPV
AP ELISA ortho – orthogonal test for alternative complement pathway inhibitors; Human serum alternative complement pathway, LPS-coated ELISA, C3 deposition; tested in compound mixtures; inhibition, % at 5 µM; 0.08% of 62,000 active; AID 1235;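 active means inhibition above 30% in each of the two pooled mixtures holding the compound, so the lower value exceeds 30%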;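 further: 0% = serum in Mg-EGTA without compound and 100% = EDTA serum blank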
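Assay system: human serum alternative complement pathway, C3 deposition on LPS-coated wells; Dosing: 5 µM per compound in ten-compound mixtures; Detection: Anti-C3 ELISA, OD 450 nm; Buffer or medium: Mg2+-EGTA GVB++ buffer containing human serum at 1:15 dilution; Timing: 1 h at 37 °C; Replication: two different pools per compound.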
JNK3 blocker – inhibitors of human JNK3 kinase | P53779 | purified JNK3 kinase activity, HTS | inhibition, % at 8 µM | 0.61% of 60,000 active; in the data active means inhibition above about 17%;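 further: 0% = DMSO and 100% = reference inhibitor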
Hsp90 inh – displaces geldanamycin probe from tumor Hsp90; NCI-N417 lysate Hsp90, Cy3B-geldanamycin FP displacement; inhibition, % at 30 µM; 0.35% of 64,000 active;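 active means inhibition above 50%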;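 further: 0% = tracer plus lysate wells and 100% = tracer alone without lysate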
Active calls of the source: *; i = inactive; · = not tested or not shown. In the library only some 2.5% were active in any assay of this set; here they are far more common.

SMILES	HEK293 NFkB inh	Jurkat tox 60K	Her2 expr inh	AP ELISA ortho	JNK3 blocker	Hsp90 inh
COc1ccc(OC)c(NS(=O)(=O)c2ccc(SC)cc2)c1	12	78*	71	5	-3	2
COC(C)(C)[C@]12CC(O)(c3ccccc3)ON1[C@H]1CCCCC1N2O (stereo partly specified)	12	-1	127	8	-1	0
CCn1c(SCC(=O)Nc2ccc(Cl)cc2)nnc1C1CC1	13	4	105	3	22*	0
COc1cc(OC)cc(-c2cc3nc(C)c(CCC(=O)O)c(C)n3n2)c1	63*	2	87	25	-6	0
O=c1nc(-c2ccccc2)c2ccccc2[nH]1	22	-1	90	9	-1	1
CCn1c2ccccc2c2cc(N)ccc21	4	2	93	11	-4	15
COC(=O)C1=C(CN2CCc3ccccc32)NC(=O)NC1c1cc(C)ccc1C (stereo unspecified)	4	6	73	7	-2	-9
Clc1ccc(Cn2ncc3c(NCc4ccco4)ncnc32)c(Cl)c1	18	82*	86	-21	1	-3
COc1ccc2cc(C(=O)NCc3ccco3)c(=O)oc2c1	4	0	94	13	0	-2
CCNc1ccc(C(=O)OCC)cc1NC(=O)c1cccc(N(C)C)c1	42*	·	154	6	·	·
COc1ccc(C(=O)NCc2cn3c(C)csc3n2)cc1OC	8	2	62	·	17*	-3
COc1cc(C2NC(=O)NC(C)=C2C(=O)OC2CCCC(C)C2)ccc1O (stereo unspecified)	14	8	111	-3	36*	3
COCCN1C(=O)c2oc3cc(C)c(C)cc3c(=O)c2C1c1cccc(O)c1 (stereo unspecified)	18	5	196	·	-1	0
O=C(Nc1ccc(CN2CCOCC2)cc1)c1cc2ccccc2oc1=O	-23	·	93	8	·	1
CC(=O)NC1CCN(C(=O)N2CCCC2)CC1	-6	-6	109	37*	0	0
CC1Cc2cc(-c3csc(NC(=O)Cc4cccs4)n3)ccc2N1S(C)(=O)=O (stereo unspecified)	39	74*	79	20	5	-5
Cc1nn(-c2ccccc2)c(Cl)c1C1C(C#N)=C(N)Oc2n[nH]c(C)c21 (stereo unspecified)	44*	-2	72	-10	-5	4
CC(C)OCCCn1c(=NC(=O)c2ccncc2)c(C#N)cc2c(=O)n3ccccc3nc21	25	-8	87	38*	0	-15
O=C1NCN(c2ccccc2)C12CCN(c1nnnn1-c1ccccc1)CC2	10	·	68	7	·	-6
COc1cccc2sc(Nc3nc(-c4ccccn4)cs3)nc12	-1	92*	71	-3	2	11
CCOc1ccccc1C1CC(=O)NC2=C1C(=O)CCC2 (stereo unspecified)	20	64*	80	17	-2	1
NS(=O)(=O)c1ccc(CCNc2ncnc3sccc23)cc1	29	85*	104	3	-6	-5
COc1ccc(C(=O)C(CN2CCCC2)c2ccccc2)cc1 (stereo unspecified)	·	·	-6.9*	·	-8	-5
O=C(O)CN(CCN(CC(=O)O)CC(=O)O)CCN(CC(=O)O)CC(=O)O	·	·	·	·	·	-3
COc1ccc(S(=O)(=O)Cc2ccc(C(=O)N3CCN(c4cccc(C)c4)C(C)C3)o2)cc1 (stereo unspecified)	9	90*	63	6	-1	0
SMILES	HEK293 NFkB inh	Jurkat tox 60K	Her2 expr inh	AP ELISA ortho	JNK3 blocker	Hsp90 inh
O=C1c2ccccc2C(=O)C1c1ccncc1	-20	-2	93	-6	51*	2
COc1cccc(Oc2coc3c(CN4CCOCC4)c(O)ccc3c2=O)c1	13	-6	106	0	1	1
c1cc(CNC2=NCCCCC2)ccn1	17	-4	96	14	2	36
C[n+]1cc2c3c(ccc2c2ccc4cc5c(cc4c21)OCO5)OCO3	·	·	·	·	·	9
CC1(C)CC(=O)C2=C(C1)OC(N)=C(C#N)C2C1CC=CCC1 (stereo unspecified)	3	-2	115	-4	0	0
O=C(Cc1n[nH]c(=O)c2ccccc12)OCC(=O)c1ccc2c(c1)OCCO2	16	91*	83	-12	1	-2
O=C(CSc1n[nH]c(-c2ccccc2)n1)c1ccc(O)c(O)c1	8	22	98	12	2	76*
O=c1nc2scc(-c3ccccc3)n2c2ccccc12	9	·	66	17	·	·
COc1ccccc1N1CCN(c2ncnc3c2oc2ccccc23)CC1	24	11	50	33*	1	-4
Cc1nc2sccn2c1-c1csc(NCc2ccccc2)n1	29	67*	79	3	-9	-1
COc1ccccc1C(=O)N1CCN(C(=O)c2ccncc2)CC1	-7	3	77	4	1	0
O=c1c(-c2ccc3c(c2)OCCO3)coc2c(CN3CCOCC3)c(O)ccc12	4	5	74	5	-5	72*
COc1cc(Cn2c(-c3nonc3N)nc3ccccc32)ccc1C	23	31*	34	-4	-5	1
CC1(C)CC(=O)c2cc(OCC(=O)NCCCN3CCN(c4ccc(F)cc4)CC3)ccc2O1	13	7	84	20	-3	-2
CCCCCN=Cc1c(C)[nH]n(-c2nc3ccccc3s2)c1=O	-23	56*	-20*	5	17	-10
O=C(O)c1cc(S(=O)(=O)Nc2ccc3c(c2)OCCO3)c(Cl)cc1Cl	15	-1	80	7	-8	2
O=C(O)CCn1c(=O)[nH]c2ccccc2c1=O	1	-10	77	15	0	-4
CC(C)Cc1cc(C(=O)NCCCN2CCOCC2)no1	5	2	106	15	-2	-5
COc1ccccc1N1CCN(C(=O)CN(c2cc(C)cc(C)c2)S(C)(=O)=O)CC1	-4	6	118	4	-8	4
COc1ccc(C(C)=O)cc1COC(=O)c1cc(C)oc1C	5	5	131	21	18*	-2
CC1(C)CC(=O)c2c(O)cc(O)cc2O1	0	-6	126	0	-8	0
CCc1nc(SCc2cccnc2)[nH]c(=O)c1C	21	1	102	12	-3	4
O=C(Cn1cnc2ccccc2c1=O)NCc1ccco1	3	-6	82	-1	-2	-3
CCOC(=O)CSC1=C(C#N)C(c2ccc(C)o2)CC(=O)N1 (stereo unspecified)	39	99*	51	5	6	-2
COc1cccc(-c2nnc3n2N=C(C(C)(C)C)CS3)c1	50*	·	·	12	·	·
